# Published values gathered from unrelated publications.
# Protocols differ between the studies behind these lines.
# Target: Estrogen receptor (ESR1, Homo sapiens, UniProt P03372)
# One construct used (P03372 1-595): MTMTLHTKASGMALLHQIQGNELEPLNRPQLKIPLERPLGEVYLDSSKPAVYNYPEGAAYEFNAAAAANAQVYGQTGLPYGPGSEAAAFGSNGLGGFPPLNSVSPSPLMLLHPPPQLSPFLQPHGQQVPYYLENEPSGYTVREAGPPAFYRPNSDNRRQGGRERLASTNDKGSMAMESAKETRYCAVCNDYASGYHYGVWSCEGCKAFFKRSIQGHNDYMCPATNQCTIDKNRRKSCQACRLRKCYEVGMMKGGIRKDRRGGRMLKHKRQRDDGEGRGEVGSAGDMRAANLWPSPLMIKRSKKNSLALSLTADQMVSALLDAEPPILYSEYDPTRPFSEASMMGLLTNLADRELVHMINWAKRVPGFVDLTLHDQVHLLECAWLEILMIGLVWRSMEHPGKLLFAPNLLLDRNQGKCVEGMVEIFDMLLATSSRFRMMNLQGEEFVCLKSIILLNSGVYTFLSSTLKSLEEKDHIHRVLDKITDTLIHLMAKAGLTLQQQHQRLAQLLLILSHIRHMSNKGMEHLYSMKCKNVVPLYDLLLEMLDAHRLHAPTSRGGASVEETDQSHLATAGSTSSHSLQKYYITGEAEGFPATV
SMILES,observed,action,technique,tested at,measurement,result
Clc1ccc(-c2cc(Cl)ccc2Cl)cc1,reporter gene,agonist,luciferase,,Emax,< 20%
COc1ccc(S(=O)(=O)N2CCCCC2)cc1C,ligand displacement,,radioligand,10 µM,inhibition,< 30%
O=C(Nc1cccnn1)N1CCN([C@@H]2CCOc3cc(C(F)(F)F)ccc32)CC1,cell-free assay,,,20 µM,inhibition,0%
c1ccc(C(NCCNC(c2ccccc2)c2ccccc2)c2ccccc2)cc1,cell-free assay,,,10 µM,inhibition,63%
Clc1cccc(-c2cccc(Cl)c2)c1,reporter gene,agonist,luciferase,,Emax,< 20%
C[C@H](C(=O)N[C@H]1COc2ccccc2[C@@H]1S(C)(=O)=O)c1ccc(F)cc1,cell-free assay,,,10 µM,inhibition,7%
COCc1c(-c2cc3cc(C)cc(OC)c3s2)c2c(N)ncnn2c1CN1CCNC(=O)C1,ligand displacement,,radioligand,10 µM,inhibition,6%
CC(C)N1CCC[C@H]1CNC(=O)c1cn(C2CCCC2)c(=O)c2c1c1ccccc1n2C,ligand displacement,,radioligand,10 µM,inhibition,15%
